Measurements published in ChEMBL document CHEMBL5058577, “EUbOPEN Chemogenomics Library 2 (Multiplex)” (2022).

Tested on: HEK-293T
Test: Multiplex assay against HEK293T
Assay type: toxicity, cell-based
Conditions: human
Summary of the method: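 Tubulin, mitochondrial-mass and membrane-permeability phenotypes are per cents of healthy-nucleus cells. Cells were gated by CellPathfinder machine learning into Hoechst high-intensity objects or normal cells, normal cells into healthy, pyknosed or fragmented nuclei, and pyknosed cells into mitotic or apoptotic. Before that, live cells stained at seeding with Hoechst33342, BioTracker Green Microtubule Cytoskeleton Dye, MitoTracker Red and Annexin V Alexa Fluor 680 were imaged on a CQ1 microscope at 37°C and 5% CO2 after compound addition.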

[1] = 12 h, 1 µM, compound concentration 1 uM, replicate 1
[2] = 12 h, 1 µM, compound concentration 1 uM, replicate 2
[3] = 12 h, 10 µM, compound concentration 10 uM, replicate 1
[4] = 12 h, 10 µM, compound concentration 10 uM, replicate 2
[5] = 24 h, 1 µM, compound concentration 1 uM, replicate 1
[6] = 24 h, 1 µM, compound concentration 1 uM, replicate 2
[7] = 24 h, 10 µM, compound concentration 10 uM, replicate 1
[8] = 24 h, 10 µM, compound concentration 10 uM, replicate 2
[9] = 48 h, 1 µM, compound concentration 1 uM, replicate 1
[10] = 48 h, 1 µM, compound concentration 1 uM, replicate 2
[11] = 48 h, 10 µM, compound concentration 10 uM, replicate 1
[12] = 48 h, 10 µM, compound concentration 10 uM, replicate 2

SMILES: Cc1c(CC(=O)O)c2cccnc2n1Cc1ccc(S(C)(=O)=O)cc1C(F)(F)F [FEVIPIPRANT]
- Population Apoptotic (%) [1]: 27%
- Population Fragmented Nuclei (%) [1]: 6%
- Population Healthy Nuclei (%) [1]: 83%
- Population Hoechst High Intensity Objects (%) [1]: 5%
- Population Membrane Permeable-Phenotype (%) [1]: 0%
- Population Mitochondria Different-Phenotype (%) [1]: 32%
- Population Mitotic Cells (%) [1]: 72%
- Population Normal (%) [1]: 94%
- Population Pyknosed Nuclei (%) [1]: 9%
- Population Tubulin-Different-Phenotype (%) [1]: 22%
- Total Cell Count [1]: 471
- Population Apoptotic (%) [2]: 41%
- Population Fragmented Nuclei (%) [2]: 7%
- Population Healthy Nuclei (%) [2]: 79%
- Population Hoechst High Intensity Objects (%) [2]: 7%
- Population Mitochondria Different-Phenotype (%) [2]: 52%
- Population Mitotic Cells (%) [2]: 58%
- Population Normal (%) [2]: 92%
- Population Pyknosed Nuclei (%) [2]: 12%
- Population Tubulin-Different-Phenotype (%) [2]: 16%
- Total Cell Count [2]: 370
- Population Apoptotic (%) [3]: 33%
- Population Fragmented Nuclei (%) [3]: 5%
- Population Healthy Nuclei (%) [3]: 80%
- Population Hoechst High Intensity Objects (%) [3]: 6%
- Population Membrane Permeable-Phenotype (%) [3]: 0%
- Population Mitochondria Different-Phenotype (%) [3]: 46%
- Population Mitotic Cells (%) [3]: 66%
- Population Normal (%) [3]: 93%
- Population Pyknosed Nuclei (%) [3]: 13%
- Population Tubulin-Different-Phenotype (%) [3]: 29%
- Total Cell Count [3]: 417
- Population Apoptotic (%) [4]: 52%
- Population Fragmented Nuclei (%) [4]: 11%
- Population Healthy Nuclei (%) [4]: 75%
- Population Hoechst High Intensity Objects (%) [4]: 10%
- Population Mitochondria Different-Phenotype (%) [4]: 66%
- Population Mitotic Cells (%) [4]: 47%
- Population Normal (%) [4]: 89%
- Population Pyknosed Nuclei (%) [4]: 12%
- Population Tubulin-Different-Phenotype (%) [4]: 32%
- Total Cell Count [4]: 303
- Population Apoptotic (%) [5]: 22%
- Population Fragmented Nuclei (%) [5]: 8%
- Population Healthy Nuclei (%) [5]: 81%
- Population Hoechst High Intensity Objects (%) [5]: 3%
- Population Membrane Permeable-Phenotype (%) [5]: 1%
- Population Mitochondria Different-Phenotype (%) [5]: 18%
- Population Mitotic Cells (%) [5]: 77%
- Population Normal (%) [5]: 96%
- Population Pyknosed Nuclei (%) [5]: 10%
- Population Tubulin-Different-Phenotype (%) [5]: 18%
- Total Cell Count [5]: 637
- Population Apoptotic (%) [6]: 43%
- Population Fragmented Nuclei (%) [6]: 7%
- Population Healthy Nuclei (%) [6]: 82%
- Population Hoechst High Intensity Objects (%) [6]: 4%
- Population Membrane Permeable-Phenotype (%) [6]: 0%
- Population Mitochondria Different-Phenotype (%) [6]: 37%
- Population Mitotic Cells (%) [6]: 56%
- Population Normal (%) [6]: 95%
- Population Tubulin-Different-Phenotype (%) [6]: 14%
- Total Cell Count [6]: 457
- Population Apoptotic (%) [7]: 33%
- Population Fragmented Nuclei (%) [7]: 8%
- Population Healthy Nuclei (%) [7]: 80%
- Population Hoechst High Intensity Objects (%) [7]: 5%
- Population Membrane Permeable-Phenotype (%) [7]: 0%
- Population Mitochondria Different-Phenotype (%) [7]: 31%
- Population Mitotic Cells (%) [7]: 66%
- Population Normal (%) [7]: 94%
- Population Pyknosed Nuclei (%) [7]: 10%
- Population Tubulin-Different-Phenotype (%) [7]: 20%
- Total Cell Count [7]: 499
- Population Apoptotic (%) [8]: 50%
- Population Fragmented Nuclei (%) [8]: 9%
- Population Healthy Nuclei (%) [8]: 81%
- Population Hoechst High Intensity Objects (%) [8]: 11%
- Population Mitochondria Different-Phenotype (%) [8]: 44%
- Population Mitotic Cells (%) [8]: 50%
- Population Normal (%) [8]: 88%
- Population Pyknosed Nuclei (%) [8]: 8%
- Total Cell Count [8]: 334
- Population Apoptotic (%) [9]: 16%
- Population Fragmented Nuclei (%) [9]: 13%
- Population Healthy Nuclei (%) [9]: 79%
- Population Hoechst High Intensity Objects (%) [9]: 1%
- Population Membrane Permeable-Phenotype (%) [9]: 2%
- Population Mitochondria Different-Phenotype (%) [9]: 12%
- Population Mitotic Cells (%) [9]: 83%
- Population Normal (%) [9]: 98%
- Population Pyknosed Nuclei (%) [9]: 7%
- Population Tubulin-Different-Phenotype (%) [9]: 12%
- Total Cell Count [9]: 1065
- Population Apoptotic (%) [10]: 20%
- Population Fragmented Nuclei (%) [10]: 11%
- Population Healthy Nuclei (%) [10]: 82%
- Population Hoechst High Intensity Objects (%) [10]: 2%
- Population Membrane Permeable-Phenotype (%) [10]: 0%
- Population Mitochondria Different-Phenotype (%) [10]: 16%
- Population Mitotic Cells (%) [10]: 79%
- Population Normal (%) [10]: 97%
- Population Pyknosed Nuclei (%) [10]: 6%
- Population Tubulin-Different-Phenotype (%) [10]: 10%
- Total Cell Count [10]: 713
- Population Apoptotic (%) [11]: 29%
- Population Fragmented Nuclei (%) [11]: 14%
- Population Healthy Nuclei (%) [11]: 78%
- Population Hoechst High Intensity Objects (%) [11]: 4%
- Population Membrane Permeable-Phenotype (%) [11]: 0%
- Population Mitochondria Different-Phenotype (%) [11]: 24%
- Population Mitotic Cells (%) [11]: 70%
- Population Normal (%) [11]: 95%
- Population Pyknosed Nuclei (%) [11]: 7%
- Population Tubulin-Different-Phenotype (%) [11]: 14%
- Total Cell Count [11]: 794
- Population Apoptotic (%) [12]: 45%
- Population Healthy Nuclei (%) [12]: 77%
- Population Hoechst High Intensity Objects (%) [12]: 7%
- Population Membrane Permeable-Phenotype (%) [12]: 1%
- Population Mitochondria Different-Phenotype (%) [12]: 22%
- Population Mitotic Cells (%) [12]: 55%
- Population Normal (%) [12]: 92%
- Population Pyknosed Nuclei (%) [12]: 8%
- Population Tubulin-Different-Phenotype (%) [12]: 17%
- Total Cell Count [12]: 491
